RAD52 anneal inh – RAD52 DNA annealing inhibitors, primary screen, biochemical, FRET, single point, set 2; AID 651710, 2012; recombinant RAD52 DNA annealing, FRET fluorescence; 360,000 tested, 0.46% active; DNA repair protein RAD52 homolog (Homo sapiens), P43351; inhibition, % at 18.7 µM;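 active = every replicate showing at least 50% inhibition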
RAD54 inh – inhibitors of human RAD54 branch migration, primary screen, biochemical, fluorescence, single point | AID 602329, 2012 | inhibition, % at 10.4 µM | RAD54 Holliday junction branch migration, FAM/BHQ fluorescence | 360,000 tested, 0.14% active | DNA repair and recombination protein RAD54-like (Homo sapiens), Q92698;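 active = mean normalized replicate activity at least 40 and at least half of replicates scoring 40 or more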;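 also: 0% = median of neutral control wells and 100% = median of positive control wells; inhibitors cause a drop in the FAM fluorescence signal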
S100A4 MyoIIA – inhibitors of S100A4-myosin IIA peptide binding, primary screen, biochemical, fluorescence polarization, TAMRA-MyoIIA peptide; Protein S100-A4 (Homo sapiens), P26447; inhibition, % at 10.7 µM; 360,000 tested, 0.14% active; AID 652163, 2013;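 active = mean inhibition of at least 70% across replicates, with every replicate also reaching that level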
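System – human S100A4 monomer protein, biochemical binding assay · Buffer or medium – Calcium-containing HEPES buffer, pH 7.2 · Timing – 5 min between mix addition and reading · Also added – TAMRA-labelled myosin IIA heavy-chain peptide probe, 5 nM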
AF4-AF9 inh – inhibitors of AF4 peptide binding to AF9, primary screen, biochemical, AlphaScreen, biotin-AF4 peptide, FLAG-AF9, single point. Protein AF-9 (Homo sapiens), P42568. inhibition, % at 10 µM. 350,000 tested, 0.47% active. AID 651704, 2012;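 active = every replicate reaching a set inhibition limit, whatever the replicate mean, cut at about 25% in these data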;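 also: 0% = plate neutral control median and 100% = total signal loss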
Target sequence (P42568 whole entry, looked up): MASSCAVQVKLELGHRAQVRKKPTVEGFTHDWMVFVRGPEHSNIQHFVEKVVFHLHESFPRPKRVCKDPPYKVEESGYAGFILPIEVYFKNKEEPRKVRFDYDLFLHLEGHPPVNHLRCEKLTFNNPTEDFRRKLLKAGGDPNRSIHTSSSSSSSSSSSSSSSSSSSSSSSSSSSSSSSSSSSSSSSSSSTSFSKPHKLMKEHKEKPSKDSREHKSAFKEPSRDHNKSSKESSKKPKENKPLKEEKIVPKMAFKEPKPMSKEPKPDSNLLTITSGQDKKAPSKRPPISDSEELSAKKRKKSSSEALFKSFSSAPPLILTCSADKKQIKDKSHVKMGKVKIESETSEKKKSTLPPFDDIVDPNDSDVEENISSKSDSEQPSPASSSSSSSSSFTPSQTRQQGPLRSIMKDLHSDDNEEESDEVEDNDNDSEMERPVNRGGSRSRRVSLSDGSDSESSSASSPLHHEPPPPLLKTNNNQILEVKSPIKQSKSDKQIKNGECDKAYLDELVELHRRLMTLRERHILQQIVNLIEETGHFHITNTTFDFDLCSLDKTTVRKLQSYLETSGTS
dFosB act-1 – activators of delta FosB homodimer, primary screen, biochemical, fluorescence polarization, TAMRA-CDK5 oligo, single point; Protein FosB (Mus musculus), P13346; purified delta FosB; percent of positive-control signal above neutral wells; activation, % at 25 µM; 340,000 tested, 0.99% active; AID 493131, 2011;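 active = mean activation above about 17%, with every replicate also reaching it, limit read from the data, passing the limit was not always enough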
dFosB act-2 – activators of mouse delta FosB DNA binding, confirmation, biochemical, fluorescence polarization, TAMRA-CDK5 oligo, cherry-picked samples | shares compounds with dFosB act-1 | purified delta FosB; normalised: neutral wells 0, positive control 100 | activation, % at 24.9 µM | 2,400 tested, under 10 active;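 active = highest replicate activation at or above 34% and every replicate reaching that threshold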;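 also: higher polarization means more probe DNA bound by delta FosB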
An asterisk follows results filed as active; ? = inconclusive; . = no result shown. A selection: hits, their analogues and other compounds. The true share with any hit is near 1.5%.

SMILES	RAD52 anneal inh	RAD54 inh	S100A4 MyoIIA	AF4-AF9 inh	dFosB act-1	dFosB act-2
COc1ccc2c(c1)c(=O)c(C(=O)c1ccc(C)cc1)cn2CC(=O)Nc1ccc(F)cc1	-23	7	0	?	22*	-1
Cc1cccc(NC(=O)Cn2nnc(C(=O)Nc3ccc(F)c(Cl)c3)c2N)c1	-7	17	6	5	90*	1
Cc1ccc(S(=O)(=O)Nc2ccc3c(c2)C(=O)N([C@H](C)CO)C[C@H](C)[C@@H](CN(C)S(=O)(=O)c2ccc(C)cc2)OCCCC[C@H](C)O3)cc1	-44	-1	1	-3	.	.
C[C@@H](NC(=O)[C@H]1[C@H](CO)[C@H]2Cn3c(ccc(-c4cccnc4)c3=O)[C@H]2N1C)c1ccccc1	-4	4	7	1	.	.
Nc1c(C(=O)NCc2cccs2)nnn1CC(=O)Nc1cccc(Cl)c1	-22	.	-1	-1	21*	-2
COC(=O)c1cn(NC(=O)COc2ccc(Cl)cc2)c(=O)c2ccccc12	-6	8	0	1	32*	6
CCOc1ccc(CCNC(=O)Cn2c(-c3nonc3N)nc3ccccc32)cc1OCC	.	12	.	.	24*	-1
Cc1cccc(NC(=O)c2cc3c(=O)n4ccccc4nc3s2)c1	-23	8	1	-3	16*	4
CCc1ccc(CNC(=O)C2CCCN(c3nnc(C)c4c(C)n(-c5ccccc5)nc34)C2)cc1 (stereo unspecified)	-444	-4	-26	6	31*	?
Cc1ccc(-c2cc(C(=O)NCc3ccc4c(c3)OCO4)no2)cc1	.	-6	.	.	4	.
C[C@@H]1CN([C@@H](C)CO)S(=O)(=O)c2ccc(C3=CCCCC3)cc2O[C@@H]1CN(C)Cc1ccccc1F	14	6	7	10	.	.
Cc1ccc(S(=O)(=O)Nc2ccc3c(c2)C(=O)N([C@@H](C)CO)C[C@H](C)[C@@H](CN(C)Cc2ccc4c(c2)OCO4)OCCCC[C@H](C)O3)cc1	17	5	0	3	.	.
C[C@@H]1CCCCO[C@H](CN(C)Cc2ccc3c(c2)OCO3)[C@H](C)CN([C@H](C)CO)C(=O)c2cc(NC(=O)Nc3ccccc3)ccc2O1	21	0	13	7	.	.
C[C@@H]1CN([C@H](C)CO)C(=O)c2cc(NS(=O)(=O)c3ccc(F)cc3)ccc2O[C@@H](C)CCCCO[C@@H]1CN(C)C(=O)CCCN(C)C	3	5	-2	1	.	.
CCOc1ccc(NC(=O)c2cc(S(=O)(=O)N3CCOCC3)cs2)cc1	-2	-10	-2	-3	0	.
CCOc1ccc(CNC(=O)c2ccc(NC(=O)C3=CSCCO3)cc2)cc1	-9	-3	-4	1	0	.
O=C(COC(=O)/C=C/c1cccc(Br)c1)NCc1cccs1	-2	-1	-6	-2	46*	3
Cc1cccc(NC(=O)Cn2c(=O)n(CCC(=O)NC3CCCC3)c(=O)c3ccccc32)c1	.	-3	.	.	42*	1
CNC[C@H]1OCCCC[C@@H](C)Oc2ccc(NC(=O)Nc3ccccc3)cc2C(=O)N([C@H](C)CO)C[C@@H]1C	7	-2	-12	0	.	.
COc1cccc(NC(=O)Cn2nnc(C(=O)NCCc3ccccc3)c2N)c1	-6	2	2	-1	37*	3
O=C(Nc1ccc(Br)cc1)c1ccc(Br)c(S(=O)(=O)Nc2cccnc2)c1	.	-13	.	.	28*	-3
O=C(Cn1nnc(-c2ccccc2)n1)NNC(=O)c1ccc(Br)cc1	-3	.	1	-11	36*	2
Cn1c2ccccc2c(=O)c2ccc(NCc3ccc4c(c3)OCO4)cc21	-3	0	-3	-5	1	.
Cc1ccc(C(=O)N/N=C\c2ccc(OC(=O)c3cccc(F)c3)cc2)cn1	-5	3	-5	0	31*	0
COc1ccc(CN(C)C[C@H]2Oc3c(NS(C)(=O)=O)cccc3C(=O)N([C@H](C)CO)C[C@@H]2C)cc1	-18	-7	-4	2	.	.

Bioassay records (PubChem)
